Data published in article PMC5497803 (Cancer Science, 2017).

How the values were obtained:
[1] = test system: phosphorylation of AKT and ERK in AML cells; experiment: Constitutive PI3K/AKT and ERK signaling in AML cells; type: cell-based, human; details: Kasumi‐1 and EOL‐1 cells, 1 μM, 3 h
How it was run: (§1)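 Cells in RPMI-1640/10% FBS treated with 1 μM test compound for 3 h, with no added stimulus. Whole-cell lysates separated by SDS-PAGE and transferred to PVDF. Probed for phospho-AKT (S473, T308), phospho-ERK1/2, phospho-S6 and phospho-P70S6K; ECL detection.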

MV4;11 xenografts = experiment: MV4; type: in vivo, nude mice
p110δ [2] = target: T1, p110δ (Homo sapiens, UniProt O00329); experiment: PI3K isoform-specific cell-based assay, anti‐IgM–stimulated Raji cells; details: anti‐IgM 1 μg/mL 10 min, then 3 h drug
T1 sequence (O00329 whole entry, species assumed, canonical isoform): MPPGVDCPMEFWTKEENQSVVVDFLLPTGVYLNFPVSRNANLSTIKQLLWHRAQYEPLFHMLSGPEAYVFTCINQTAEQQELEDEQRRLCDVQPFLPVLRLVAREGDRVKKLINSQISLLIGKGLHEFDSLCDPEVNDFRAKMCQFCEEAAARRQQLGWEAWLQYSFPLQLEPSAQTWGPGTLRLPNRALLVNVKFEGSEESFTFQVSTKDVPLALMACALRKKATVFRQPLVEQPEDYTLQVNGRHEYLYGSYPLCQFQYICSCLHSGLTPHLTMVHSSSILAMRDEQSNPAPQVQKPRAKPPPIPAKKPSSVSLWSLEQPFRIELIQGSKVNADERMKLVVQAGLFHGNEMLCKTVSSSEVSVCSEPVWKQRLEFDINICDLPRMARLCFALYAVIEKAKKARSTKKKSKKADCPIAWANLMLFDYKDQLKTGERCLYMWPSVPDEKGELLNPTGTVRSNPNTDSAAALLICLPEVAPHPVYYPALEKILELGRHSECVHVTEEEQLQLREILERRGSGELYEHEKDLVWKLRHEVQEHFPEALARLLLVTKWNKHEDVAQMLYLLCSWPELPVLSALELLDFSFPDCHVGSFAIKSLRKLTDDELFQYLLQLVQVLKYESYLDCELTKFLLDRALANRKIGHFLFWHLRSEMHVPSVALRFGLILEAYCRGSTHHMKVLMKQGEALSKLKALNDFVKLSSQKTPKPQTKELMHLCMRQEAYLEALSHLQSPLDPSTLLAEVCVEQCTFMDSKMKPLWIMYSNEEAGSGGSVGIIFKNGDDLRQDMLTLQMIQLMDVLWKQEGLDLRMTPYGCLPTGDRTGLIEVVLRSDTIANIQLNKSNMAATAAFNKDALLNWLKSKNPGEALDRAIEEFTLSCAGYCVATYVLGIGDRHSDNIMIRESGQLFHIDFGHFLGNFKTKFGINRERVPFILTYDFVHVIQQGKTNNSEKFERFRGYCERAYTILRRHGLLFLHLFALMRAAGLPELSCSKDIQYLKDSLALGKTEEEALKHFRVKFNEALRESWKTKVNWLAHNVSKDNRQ
T1 sequence (P27986 whole entry partner, species assumed, canonical isoform): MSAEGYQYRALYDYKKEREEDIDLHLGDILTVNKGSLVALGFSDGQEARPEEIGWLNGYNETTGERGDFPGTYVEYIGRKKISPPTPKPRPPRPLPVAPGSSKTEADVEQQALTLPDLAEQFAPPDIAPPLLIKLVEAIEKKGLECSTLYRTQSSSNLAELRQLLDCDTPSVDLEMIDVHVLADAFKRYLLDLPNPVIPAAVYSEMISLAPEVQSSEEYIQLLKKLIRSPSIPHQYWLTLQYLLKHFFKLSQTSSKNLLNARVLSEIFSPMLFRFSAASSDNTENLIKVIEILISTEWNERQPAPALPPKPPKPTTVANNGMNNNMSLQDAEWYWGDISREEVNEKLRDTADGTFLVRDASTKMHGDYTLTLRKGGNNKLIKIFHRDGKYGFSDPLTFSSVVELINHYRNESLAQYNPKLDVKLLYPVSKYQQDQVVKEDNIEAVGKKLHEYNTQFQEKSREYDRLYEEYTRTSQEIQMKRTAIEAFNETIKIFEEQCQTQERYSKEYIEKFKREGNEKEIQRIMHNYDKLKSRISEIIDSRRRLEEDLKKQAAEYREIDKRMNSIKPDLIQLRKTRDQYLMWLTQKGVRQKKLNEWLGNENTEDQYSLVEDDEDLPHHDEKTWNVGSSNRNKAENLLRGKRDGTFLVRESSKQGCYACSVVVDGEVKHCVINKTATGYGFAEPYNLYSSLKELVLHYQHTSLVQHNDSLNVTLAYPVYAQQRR

MV4;11 cells [3] = experiment: Cell proliferation MTT assay; type: cell-based; details: Homo sapiens, MV4-11, 72 h, read-out: IC50 value, MV4;11
How it was run: (§2)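 Cells kept in RPMI-1640 with 10% FBS at 37°C, 5% CO2. In 96-well plates, cells exposed in triplicate to a range of test compound concentrations for 72 h at 37°C. Viability read by MTT conversion to coloured product. IC50 by curve fitting; mean ± SEM of three independent experiments.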

MV4;11 cells [4] = experiment: Apoptosis, Annexin V staining and cleaved caspases/PARP; type: cell-based, human; details: MV4;11 (and RS4;11), 48 h
How it was run: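 MV4;11 and RS4;11 cells exposed to test compound at several concentrations for 48 h. Whole-cell lysates were resolved by SDS-PAGE, blotted onto PVDF and probed for PARP and caspase-3, -8 and -9 cleavage, with ECL detection.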

MV4;11 cells [5] = experiment: Cell cycle analysis by flow cytometry; type: cell-based, human; details: MV4;11, 24 h, 1 μM; control 63.3%
[6] = test system: peripheral blood mononuclear cells; experiment: Cytotoxicity against peripheral blood mononuclear cells; type: cell-based; details: 10 μM; data not shown
p110α [7] = target: T2, p110α (Homo sapiens, UniProt P42336); experiment: biochemical
T2 sequence (P42336 whole entry, species assumed): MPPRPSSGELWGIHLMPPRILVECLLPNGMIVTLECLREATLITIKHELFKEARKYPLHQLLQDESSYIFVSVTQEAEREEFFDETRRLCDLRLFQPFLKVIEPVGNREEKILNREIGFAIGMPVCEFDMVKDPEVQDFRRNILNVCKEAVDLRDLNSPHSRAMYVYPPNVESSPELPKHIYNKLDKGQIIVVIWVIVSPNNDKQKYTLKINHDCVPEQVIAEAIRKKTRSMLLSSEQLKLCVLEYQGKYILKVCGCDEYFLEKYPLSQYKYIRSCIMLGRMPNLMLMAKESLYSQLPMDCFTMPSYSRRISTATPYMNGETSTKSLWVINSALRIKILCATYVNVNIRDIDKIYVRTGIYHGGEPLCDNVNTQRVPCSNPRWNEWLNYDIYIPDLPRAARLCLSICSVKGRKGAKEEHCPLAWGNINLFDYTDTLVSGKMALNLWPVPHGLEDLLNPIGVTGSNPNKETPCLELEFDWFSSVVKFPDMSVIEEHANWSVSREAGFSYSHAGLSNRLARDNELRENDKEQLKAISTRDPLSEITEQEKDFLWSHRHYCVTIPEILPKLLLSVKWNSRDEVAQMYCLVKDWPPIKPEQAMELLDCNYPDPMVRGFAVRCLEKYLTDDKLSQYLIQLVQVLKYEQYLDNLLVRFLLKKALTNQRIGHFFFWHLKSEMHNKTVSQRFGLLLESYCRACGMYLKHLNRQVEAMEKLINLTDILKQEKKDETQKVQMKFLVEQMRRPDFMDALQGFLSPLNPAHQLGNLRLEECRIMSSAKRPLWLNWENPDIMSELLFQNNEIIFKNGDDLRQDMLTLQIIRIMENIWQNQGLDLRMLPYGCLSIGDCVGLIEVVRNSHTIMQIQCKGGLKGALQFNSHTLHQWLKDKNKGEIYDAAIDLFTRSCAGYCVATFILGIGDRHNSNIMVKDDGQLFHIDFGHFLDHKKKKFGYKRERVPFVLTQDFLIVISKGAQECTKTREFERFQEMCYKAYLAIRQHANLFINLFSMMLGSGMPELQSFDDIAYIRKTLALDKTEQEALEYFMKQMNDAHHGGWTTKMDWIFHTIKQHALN
T2 sequence (P27986 whole entry partner, species assumed): as the sequence (P27986 whole entry partner, species assumed, canonical isoform) above

RS4;11 xenografts = experiment: RS4; type: in vivo, nude mice
How it was run: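 Female Balb/cA nude mice, 5–6 weeks old, inoculated subcutaneously with 5–9 × 10^6 MV4;11 or RS4;11 cells and randomised at 100–300 mm3. Dosed orally with 30 or 60 mg/kg daily for 21 days, or vehicle (vehicle n = 12, treated n = 6). Tumour volume taken as (length × width²)/2; body weight and toxicity signs recorded. Tumours collected 3 h after last dose for western blot.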

[8] = Pharmacokinetic study in MV4; type: in vivo; details: single oral dose 60 mg/kg, MV4;11 tumor‐bearing mice
How it was run: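 MV4;11 tumour-bearing nude mice given a single oral 60 mg/kg dose or vehicle. Plasma and tumours collected at times from 0.5 to 24 h. Drug levels in plasma and tissue measured by HPLC/tandem MS; tumour extracts western blotted for phospho-AKT and phospho-ERK.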

[9] = test system: panel of other protein kinases; experiment: SelectScreen kinase profiling, whole panel; type: biochemical; details: 1000 nM
[10] = test system: p110δ‐negative MM.1R cell line; experiment: Cell proliferation MTT assay; type: cell-based; details: 72 h
How it was run: as §2

p110γ = p110γ (Mus musculus, UniProt Q9JHG7); experiment: PI3K isoform-specific cell-based assay, C5a-stimulated RAW264.7 cells; details: C5a 50 ng/mL, 3 h drug; compared with Raji cells
Chain of p110γ (Q9JHG7 whole entry, canonical isoform): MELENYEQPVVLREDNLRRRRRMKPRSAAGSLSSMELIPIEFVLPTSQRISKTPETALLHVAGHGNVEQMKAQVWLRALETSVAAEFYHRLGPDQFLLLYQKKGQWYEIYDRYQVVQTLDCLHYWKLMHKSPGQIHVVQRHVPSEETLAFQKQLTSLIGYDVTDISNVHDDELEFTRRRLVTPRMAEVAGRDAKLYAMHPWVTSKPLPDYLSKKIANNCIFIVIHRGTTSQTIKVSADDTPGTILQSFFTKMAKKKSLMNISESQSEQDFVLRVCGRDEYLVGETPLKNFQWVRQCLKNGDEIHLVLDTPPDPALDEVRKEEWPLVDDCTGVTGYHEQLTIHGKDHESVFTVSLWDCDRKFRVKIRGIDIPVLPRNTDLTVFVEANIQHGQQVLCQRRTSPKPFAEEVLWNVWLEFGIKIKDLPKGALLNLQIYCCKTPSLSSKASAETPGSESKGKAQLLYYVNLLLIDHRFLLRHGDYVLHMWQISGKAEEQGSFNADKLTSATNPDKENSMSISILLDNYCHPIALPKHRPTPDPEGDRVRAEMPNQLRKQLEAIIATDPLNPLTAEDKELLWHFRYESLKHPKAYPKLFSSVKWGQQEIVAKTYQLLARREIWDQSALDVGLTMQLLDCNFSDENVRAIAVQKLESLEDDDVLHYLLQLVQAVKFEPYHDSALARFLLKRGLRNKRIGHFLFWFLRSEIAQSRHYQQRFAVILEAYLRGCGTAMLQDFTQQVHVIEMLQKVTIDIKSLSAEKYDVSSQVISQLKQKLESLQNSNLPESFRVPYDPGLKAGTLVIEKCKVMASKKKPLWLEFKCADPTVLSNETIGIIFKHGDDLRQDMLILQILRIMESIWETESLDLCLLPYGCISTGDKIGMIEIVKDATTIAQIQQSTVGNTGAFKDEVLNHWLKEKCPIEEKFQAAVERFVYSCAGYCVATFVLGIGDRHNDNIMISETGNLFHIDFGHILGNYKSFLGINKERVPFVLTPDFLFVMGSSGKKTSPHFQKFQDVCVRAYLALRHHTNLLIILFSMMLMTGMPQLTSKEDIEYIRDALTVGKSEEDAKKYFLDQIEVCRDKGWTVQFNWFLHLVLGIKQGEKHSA

p110β [11] = target: T3, p110β (Homo sapiens, UniProt P42338); experiment: PI3K isoform-specific cell-based assay, LPA-stimulated PC‐3 cells; details: LPA 10 μM, 3 h drug; compared with Raji cells
T3 sequence (P42338 whole entry, species assumed, canonical isoform): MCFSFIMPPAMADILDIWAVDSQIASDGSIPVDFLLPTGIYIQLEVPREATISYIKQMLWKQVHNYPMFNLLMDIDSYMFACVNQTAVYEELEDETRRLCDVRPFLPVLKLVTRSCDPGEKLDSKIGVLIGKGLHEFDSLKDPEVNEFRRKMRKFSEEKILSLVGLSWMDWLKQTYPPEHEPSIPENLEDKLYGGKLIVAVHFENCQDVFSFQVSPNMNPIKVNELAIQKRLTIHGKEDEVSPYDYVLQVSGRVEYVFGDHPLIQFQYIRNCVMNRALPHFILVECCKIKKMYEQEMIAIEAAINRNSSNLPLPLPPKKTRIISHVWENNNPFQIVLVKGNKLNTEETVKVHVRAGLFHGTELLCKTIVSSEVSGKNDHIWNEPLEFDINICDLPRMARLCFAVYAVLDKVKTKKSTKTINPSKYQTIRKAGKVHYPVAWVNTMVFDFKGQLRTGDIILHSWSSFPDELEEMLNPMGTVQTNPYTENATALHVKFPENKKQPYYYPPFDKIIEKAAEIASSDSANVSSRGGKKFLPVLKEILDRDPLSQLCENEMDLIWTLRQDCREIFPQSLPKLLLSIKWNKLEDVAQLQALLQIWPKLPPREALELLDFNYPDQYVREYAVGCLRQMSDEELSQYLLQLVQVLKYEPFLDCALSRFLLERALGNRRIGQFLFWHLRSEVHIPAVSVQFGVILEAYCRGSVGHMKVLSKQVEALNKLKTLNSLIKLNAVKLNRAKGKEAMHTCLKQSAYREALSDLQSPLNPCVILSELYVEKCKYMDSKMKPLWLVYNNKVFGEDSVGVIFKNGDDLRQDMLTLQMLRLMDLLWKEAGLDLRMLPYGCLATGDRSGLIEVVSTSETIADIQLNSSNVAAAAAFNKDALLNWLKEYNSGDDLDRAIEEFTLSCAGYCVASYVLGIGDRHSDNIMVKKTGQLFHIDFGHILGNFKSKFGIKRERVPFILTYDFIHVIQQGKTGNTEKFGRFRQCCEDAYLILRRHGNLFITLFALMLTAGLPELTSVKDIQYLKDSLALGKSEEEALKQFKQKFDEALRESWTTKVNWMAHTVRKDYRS
T3 sequence (P27986 whole entry partner, species assumed, canonical isoform): as the sequence (P27986 whole entry partner, species assumed, canonical isoform) above
How it was run: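 PC-3 cells stimulated with LPA (10 μM) for 10 min, then exposed to test compound for a further 3 h. Cell lysates western blotted for AKT phosphorylation.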

p110δ [12] = target: T1, p110δ; experiment: PI3K ELISA kinase assay, recombinant class I PI3K; type: biochemical
[13] = test system: phosphorylation of AKT or ERK in MM.1R cells; experiment: Constitutive PI3K/AKT and ERK signaling in MM.1R cells; type: cell-based; details: low expression of p110δ; 1 μM, 3 h
How it was run: as §1

p110β [14] = target: T3, p110β; experiment: biochemical
p110α [15] = target: T2, p110α; experiment: PI3K isoform-specific cell-based assay, SK‐BR‐3 cells; details: 3 h
How it was run: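 SK-BR-3 cells exposed to test compound for 3 h. Cell lysates western blotted with phospho-specific antibodies for AKT phosphorylation.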

[16] = previous study ref 38; cited from earlier work

With CC[C@H](Nc1ncnc2[nH]cnc12)c1nc2cccc(F)c2c(=O)n1-c1ccccc1 [CAL‐101, Idelalisib, reference compound] the “Phosphorylation of AKT and ERK in p110δ‐positive AML cells” value [1] was “preferentially inhibited phosphorylation of AKT relative to ERK”, the Tumor growth inhibition (MV4;11 xenografts; MV4;11 xenografts, 90 mg/kg oral daily) was 50% and the Tumor growth inhibition (MV4;11 xenografts; MV4;11 xenografts, 180 mg/kg oral daily) was 61%. For the same compound, the “Phosphorylation of AKT, S6 and ERK in anti‐IgM–stimulated Raji cells” value (p110δ [2]) was “concentration‐dependent decrease”, the IC50 (MV4;11 cells [3]) was 2400 nM and the Apoptosis induction (MV4;11 cells [4]) was “weaker induction of apoptosis”. It also gave a G1 phase cells (MV4;11 cells [5]) of 70.7%.

With c1cnc2ccc(Nc3nc(NC4CC4)c4nc[nH]c4n3)cc2c1 [Puquitinib] the “Phosphorylation of AKT and ERK in p110δ‐positive AML cells” value [1] was “significantly inhibited”, the “Cytotoxicity against peripheral blood mononuclear cells” value [6] was “no cytotoxicity” and the IC50 (p110α [7]) was 993 ± 320 nM. For the same compound, the Tumor growth inhibition (RS4;11 xenografts; 30 mg/kg oral daily for 21 days) was 50%, the Tumor growth inhibition (RS4;11 xenografts; 60 mg/kg oral daily for 21 days) was 69% and the “Appearance in plasma and tumor tissue” value [8] was “appeared rapidly”. The “Inhibitory activity against a panel of other protein kinases” value [9] was “little or no inhibitory activity”, the “Cytotoxicity in p110δ‐negative MM.1R cell line” value [10] was “minimal cytotoxicity” and the “C5a‐stimulated phosphorylation of AKT in RAW 264.7 cells” value (p110γ) was “much weaker”. For the same compound, the “Levels of pAKT and pERK in tumor tissues” value (MV4;11 xenografts; MV4;11 and RS4;11 tumor models, 3 h after last dose) was “significantly decreased”, the “Tolerability (body weight loss, signs of toxicity)” value (MV4;11 xenografts; MV4;11 and RS4;11 xenograft studies, all groups) was “well tolerated” and the “Phosphorylation of AKT and ERK in tumor tissue after a single dose” value (MV4;11 xenografts; MV4;11 xenograft, single oral 60 mg/kg, 0.5 to 24 h) was “inhibited in a time‐dependent manner”. For the same compound, the Tumor growth inhibition (MV4;11 xenografts; MV4;11 xenografts, 30 mg/kg oral daily for 21 days, final treatment day) was 72%, the Complete tumor regression (MV4;11 xenografts; MV4;11 xenografts, 60 mg/kg oral daily) was “three of six” and the Tumor growth inhibition (MV4;11 xenografts; MV4;11 xenografts, 60 mg/kg oral daily for 21 days, final treatment day) was 103%. The “Antitumor efficacy of combination versus single agents” value (MV4;11 xenografts; MV4;11 xenografts, 30 mg/kg puquitinib combined with 2 mg/kg daunorubicin, P < 0.01) was “significantly superior”, the Tolerability of combination (MV4;11 xenografts; MV4;11 xenografts, puquitinib with daunorubicin or cytarabine) was “generally well tolerated” and the “LPA‐stimulated phosphorylation of AKT in PC‐3 cells” value (p110β [11]) was “much weaker”. The “Phosphorylation of AKT, S6 and ERK in anti‐IgM–stimulated Raji cells” value (p110δ [2]) was “concentration‐dependent decrease”, the IC50 (p110δ [12]) was 3.3 ± 0.6 nM and the “Phosphorylation of AKT or ERK in MM.1R cells” value [13] was “did not affect”. For the same compound, the IC50 (MV4;11 cells [3]) was 100 nM, the IC50 (p110β [14]) was 959 ± 367 nM and the Apoptosis induction (MV4;11 cells [4]) was “increased in a dose‐dependent manner”. The G1 phase cells (MV4;11 cells [5]) was 83.0%, the “p110α/AKT phosphorylation in SK‐BR‐3 cells” value (p110α [15]) was “No obvious inhibitory activity” and the Hyperglycemia [16] was “no puquitinib‐related hyperglycemia”.
